The source of these data is ChEMBL document CHEMBL3232790, “Identification of a new series of amides as non-covalent proteasome inhibitors” (Eur J Med Chem, 2014).

In general, inhibition refers to the share of the control response that was lost under treatment. One may read the Ki as the equilibrium dissociation constant of an inhibitor or competing ligand from its target.

The source made the active and inactive calls. No cut-off for these calls is given here. Some results are limits rather than exact numbers.

Test [1] addresses Chymotrypsinogen A (Bos taurus) (UniProt P00766). Nature of the test: (§1) Inhibition of bovine pancreatic alpha-chymotrypsin activity assessed as Suc-Leu-Leu-Val-Tyr-AMC substrate hydrolysis after 10 mins. The essentials: (§2)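 Bovine pancreatic α-chymotrypsin in 50 mM Tris pH 8.0 with 100 mM NaCl, 5 mM EDTA and 7.5% DMSO. Suc-Leu-Leu-Val-Tyr-AMC at 75 (final) as substrate. AMC release was followed over 10 min.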

Test [2] has as its target Cathepsin B (Homo sapiens) (UniProt P07858). Nature of the test: Inhibition of cathepsin B (unknown origin) assessed as Cbz-Phe-Arg-AMC substrate hydrolysis.
A further test concerns NCI60. Nature of the test: Cytotoxicity against human NCI60 cells at 10^-5 M. In kind it is functional, cell-based.
Test [3] concerns the target T1, Proteasome Macropain subunit MB1 (Homo sapiens) (UniProt P28074).
T1 sequence (whole entry): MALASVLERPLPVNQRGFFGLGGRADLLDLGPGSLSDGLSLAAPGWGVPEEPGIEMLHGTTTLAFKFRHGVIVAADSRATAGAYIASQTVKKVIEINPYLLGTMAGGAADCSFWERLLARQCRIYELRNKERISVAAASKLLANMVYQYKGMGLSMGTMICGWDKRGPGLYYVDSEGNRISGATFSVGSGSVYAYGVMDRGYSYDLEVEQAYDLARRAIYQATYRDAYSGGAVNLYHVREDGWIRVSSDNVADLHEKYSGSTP
The test can be described thus: Inhibition of chymotrypsin-like activity of human 20S proteasome beta 5 subunit assessed as Suc-Leu-Leu-Val-Tyr-AMC substrate hydrolysis at 20 uM after 10 mins by fluorometric analysis. The procedure, abridged:
(§3)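 Single-concentration preliminary screen of human 20S proteasome activity. An equivalent amount of DMSO served as negative control. AMC release read by fluorescence at 30 °C (ex 380/em 460 nm). Percent inhibition was recorded, and at least 40% inhibition triggered full Ki assays.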

The target in test [4] is T2, Proteasome component C5 (Homo sapiens) (UniProt P20618).
T2 sequence (whole entry): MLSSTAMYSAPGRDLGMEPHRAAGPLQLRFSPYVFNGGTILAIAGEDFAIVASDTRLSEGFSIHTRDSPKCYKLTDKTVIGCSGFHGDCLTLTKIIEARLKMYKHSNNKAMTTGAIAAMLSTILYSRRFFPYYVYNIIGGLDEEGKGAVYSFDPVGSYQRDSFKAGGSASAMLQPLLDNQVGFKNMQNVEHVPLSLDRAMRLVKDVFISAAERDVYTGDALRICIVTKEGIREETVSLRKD
The test can be described thus: Inhibition of caspase-like activity of human 20S proteasome beta 1 subunit assessed as Cbz-Leu-Leu-Glu-AMC substrate hydrolysis at 20 uM after 10 mins by fluorometric analysis. The essentials: as §3

In test [5] the target is T3, Proteasome Macropain subunit MB1 (Homo sapiens, UniProt P28074).
T3 sequence (P28074 whole entry): T1 sequence (whole entry)
Nature of the test: Inhibition of chymotrypsin-like activity of human 20S proteasome beta 5 subunit assessed as Suc-Leu-Leu-Val-Tyr-AMC substrate hydrolysis after 10 mins by fluorometric analysis. The procedure, abridged:
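Human 20S proteasome at 0.004 mg mL-1 final, incubated at 30 °C with varied inhibitor concentrations. Buffer: 50 mM Tris pH 7.5, 10 mM NaCl, 25 mM KCl, 1 mM MgCl2, 0.03% SDS, 5% DMSO. Ki from progress-curve slopes fitted to a 4-parameter IC50 equation, Ki = IC50/(1+[S]/Km), Km measured separately. Mean of three.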

Another test deals with Chymotrypsinogen A (Bos taurus, UniProt P00766). The description is as §1. The procedure, abridged:
as §2

As for `O=C(Cn1ccccc1=O)NCc1ccccc1`, the inhibition entry in test [1] and in test [2] was “inactive” throughout. Moreover, in the test on NCI60, the outcome was inactive. In test [3], the inhibition was 15%.
Turning to `CC(C)C[C@H](NC(=O)[C@H](C)n1ccc2ncccc2c1=O)B(O)O`, the inhibition in test [3] came to 100%.
`COc1ccc(NC(=O)Cn2ccc(Nc3ccccc3)cc2=O)cc1`: the values for the inhibition in test [4] and in test [3] were above 50% and 72%, respectively. Moreover, the Ki in test [5] came out at 1.48 µM. The inhibition result in test [1] and in test [2] was “inactive” in each case. Besides, the result in the test with NCI60 was inactive.
On to `O=C(Cn1ccccc1=O)NC12CC3CC(CC(C3)C1)C2`, for which the inhibition was above 50% in test [4] and 86% in test [3]. Besides, the Ki in test [5] is 7.55 µM. In addition, the inhibition result in test [1] and in test [2] was “inactive” in each case. In addition, the outcome in the test on NCI60 was inactive.
Take `O=C(Cn1ccccc1=O)Nc1ccccc1`: the inhibition result in test [1] and in test [2] was “inactive” throughout. In addition, the result in the test on NCI60 was inactive. In test [3], the inhibition worked out at 23%.
Consider `CC(C)C[C@H](NC(=O)Cn1ccc(Nc2ccccc2)cc1=O)B(O)O`, for which the inhibition in test [3] amounted to 97%.
With `COc1ccc(NC(=O)Cn2ccccc2=O)cc1`, the inhibition result in test [1] and in test [2] was “inactive” each time. Besides, in the test with NCI60, the outcome was inactive. Moreover, the inhibition in test [3] turned out to be 32%.
On to `O=C(Cn1ccccc1=O)Nc1ccccc1C(=O)c1ccccc1`, for which the inhibition result in test [1] and in test [2] was “inactive” in each case. Also, in the test on NCI60, the outcome was inactive. For the same molecule, the inhibition in test [3] is 21%.
For the molecule `O=C(Cn1ccc(Nc2ccccc2)cc1=O)NC12CC3CC(CC(C3)C1)C2`, the inhibition result in test [1] and in test [2] was “inactive” each time. For the same molecule, the outcome in the test on NCI60 was inactive. Besides, the inhibition in test [3] came to 13%.
`CC(C)C[C@H](NC(=O)Cn1cc(Br)c2ncccc2c1=O)B(O)O`: the inhibition in test [3] was found to be 100%.
Still for that read-out and setting: next, `CCN(CC)c1ccn(CC(=O)N[C@@H](CC(C)C)B(O)O)c(=O)c1`: 100%.
On to `O=C(Cn1ccc(Nc2ccccc2)cc1=O)Nc1ccccc1C(=O)c1ccccc1`, for which the Ki in test [5] came to 8.03 µM; at Chymotrypsinogen A, 6.65 µM. Also, the inhibition result in test [2] is “inactive”. Besides, the outcome in the test with NCI60 was inactive. Besides, in test [3], the inhibition came out at 67%.
For the molecule `CC(C)CCNC(=O)Cn1ccc(N2CCOCC2)cc1=O`, the Ki in test [5] amounted to 7.67 µM. Also, the inhibition entry in test [1] and in test [2] was “inactive” in each case. Besides, the result with NCI60 was inactive. In addition, the inhibition in test [3] was 42%.
On to `O=C(Cn1ccc(Nc2ccccc2)cc1=O)Nc1ccccc1`, for which the inhibition entry in test [1] and in test [2] was “inactive” each time. The result in the test on NCI60 was inactive. Moreover, in test [3], the inhibition worked out at 9%.
`CC(C)C[C@H](NC(=O)[C@H](Cc1ccccc1)NC(=O)c1cnccn1)B(O)O`: the inhibition result in test [1] and in test [2] was “inactive” in each case. Further, the result in the test with NCI60 was inactive. The inhibition in test [3] is 100%.
Regarding `CC(C)C[C@H](NC(=O)Cn1ccc2ncccc2c1=O)B(O)O`, the inhibition in test [3] came out at 100%.
Take `CCN(CC)c1ccn(CC(=O)NCCC(C)C)c(=O)c1`: the inhibition result in test [1] and in test [2] was “inactive” throughout. Further, the result in the test on NCI60 was inactive. For the same molecule, the inhibition in test [3] was 28%.
Regarding `CC(C)CCNC(=O)[C@H](C)n1ccc2ncccc2c1=O`, the inhibition result in test [1] and in test [2] was “inactive” in each case. Moreover, the outcome in the test with NCI60 was inactive. Further, the inhibition in test [3] amounted to 35%.
`CC(C)CCNC(=O)Cn1ccc(N2CCCCC2)cc1=O`: the inhibition result in test [1] and in test [2] was “inactive” each time. Moreover, the result in the test with NCI60 was inactive. Besides, the inhibition in test [3] worked out at 27%.
For the molecule `CC(C)CCNC(=O)Cn1ccc2c(c1=O)CCCN2`, the Ki in test [5] came to 10.1 µM. The inhibition result in test [1] and in test [2] was “inactive” each time. Also, the result in the test on NCI60 was inactive. Moreover, the inhibition in test [3] was 45%.
In the case of `CC(C)C[C@H](NC(=O)Cn1ccc2c(c1=O)CCCN2C)B(O)O`, the inhibition in test [3] amounted to 84%.
`CC(C)CCNC(=O)Cn1ccc2c(c1=O)CCCN2C`: the inhibition entry in test [1] and in test [2] was “inactive” each time. In addition, in the test on NCI60, the result was inactive. For the same molecule, in test [3], the inhibition was determined as 7%.
On to `CC(C)CCNC(=O)Cn1ccc2ncccc2c1=O`, for which the inhibition entry in test [1] and in test [2] was “inactive” throughout. For the same molecule, the result with NCI60 was inactive. Further, the inhibition in test [3] worked out at 10%.
On to `CC(C)CCNC(=O)Cn1ccc(Nc2ccccc2)cc1=O`, for which the Ki in test [5] was 0.33 µM. The inhibition result in test [1] and in test [2] was “inactive” in each case. For the same molecule, the result with NCI60 was inactive. In test [3], the inhibition was found to be 87%.
Regarding `O=C(Cn1ccc(Nc2ccccc2)cc1=O)NCc1ccccc1`, the inhibition result in test [1] and in test [2] was “inactive” in each case. Moreover, the outcome in the test with NCI60 was inactive. Moreover, the inhibition in test [3] came out at 16%.
With `CC(C)CCNC(=O)Cn1cc(Br)c2ncccc2c1=O`, in test [5], the Ki worked out at 0.56 µM. In addition, the inhibition entry in test [1] and in test [2] was “inactive” each time. For the same molecule, the outcome in the test with NCI60 was inactive. In test [3], the inhibition came to 56%.
